In ChEMBL document CHEMBL4038284, “Synthesis of novel quinoline-based 4,5-dihydro-1H-pyrazoles as potential anticancer, antifungal, antibacterial and antiprotozoal agents” (Eur J Med Chem, 2017):
≈ marks a conversion by molar mass, not a printed value.

Assays:
[1] = tested on: Cryptococcus neoformans; assay: Growth inhibition of Cryptococcus neoformans ATCC 32264 at 7.8 ug/ml incubated for 48 hrs under dark condition by broth microdilution method relative to control; type: functional; conditions: ATCC 32264, 48 h, read-out: GI
Outline: (§1)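 CLSI M27-A3 broth microdilution in RPMI-1640, DMSO ≤1%. Inoculum 1-5 × 10^3 CFU/mL. Incubated 48 h at 30 °C, dark. % inhibition = 100 − (OD405 test − sterility control)/(OD405 growth control − sterility control), with growth and sterility control wells. Triplicate.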

[2] = tested on: Cryptococcus neoformans; assay: Growth inhibition of Cryptococcus neoformans ATCC 32264 at 125 ug/ml incubated for 48 hrs under dark condition by broth microdilution method relative to control; type: functional; conditions: ATCC 32264, 48 h, read-out: GI; outline: as §1
[3] = tested on: Candida albicans; assay: Growth inhibition of Candida albicans ATCC 10231 at 125 ug/ml incubated for 48 hrs under dark condition by broth microdilution method relative to control; type: functional; conditions: ATCC 10231, 48 h, read-out: GI; outline: as §1
[4] = tested on: Candida albicans; assay: Growth inhibition of Candida albicans ATCC 10231 at 7.8 ug/ml incubated for 48 hrs under dark condition by broth microdilution method relative to control; type: functional; conditions: ATCC 10231, 48 h, read-out: GI; outline: as §1
[5] = tested on: Staphylococcus aureus; assay: Antibacterial activity against methicillin-sensitive Staphylococcus aureus ATCC 25923 after 24 hrs by resazurin dye based microdilution assay; type: functional; conditions: ATCC 25923, 24 h
Outline: (§2)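 MIC taken as the lowest concentration giving visible inhibition and/or by resazurin (1 mg/mL). Gentamicin was the control. Run in duplicate, repeated at least three times.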

[6] = tested on: Candida albicans; assay: Growth inhibition of Candida albicans ATCC 10231 at 15.62 ug/ml incubated for 48 hrs under dark condition by broth microdilution method relative to control; type: functional; conditions: ATCC 10231, 48 h, read-out: GI; outline: as §1
[7] = tested on: Cryptococcus neoformans; assay: Growth inhibition of Cryptococcus neoformans ATCC 32264 at 15.62 ug/ml incubated for 48 hrs under dark condition by broth microdilution method relative to control; type: functional; conditions: ATCC 32264, 48 h, read-out: GI; outline: as §1
[8] = tested on: Cryptococcus neoformans; assay: Antifungal activity against Cryptococcus neoformans ATCC 32264 incubated for 48 hrs under dark condition by broth microdilution method; type: functional; conditions: ATCC 32264, 48 h
Outline: (§3)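 CLSI M27-A3 broth microdilution in RPMI-1640, DMSO ≤1%, compounds at 250-0.98 µg/mL final. Inoculum 1-5 × 10^3 CFU/mL. Incubated 48 h at 30 °C in a moist dark chamber, read at OD405. MIC80 and MIC50 taken from % inhibition dose-response curves (mean ± SEM, triplicate). Amphotericin B was the positive control.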

[9] = tested on: Klebsiella pneumoniae; assay: Antibacterial activity against ESBL positive Klebsiella pneumoniae ATCC 700603 after 24 hrs by resazurin dye based microdilution assay; type: functional; conditions: Klebsiella pneumoniae, 700603, 24 h; outline: as §2
[10] = tested on: Cryptococcus neoformans; assay: Growth inhibition of Cryptococcus neoformans ATCC 32264 at 62.5 ug/ml incubated for 48 hrs under dark condition by broth microdilution method relative to control; type: functional; conditions: ATCC 32264, 48 h, read-out: GI; outline: as §1
[11] = tested on: Cryptococcus neoformans; assay: Growth inhibition of Cryptococcus neoformans ATCC 32264 at 3.4 ug/ml incubated for 48 hrs under dark condition by broth microdilution method relative to control; type: functional; conditions: ATCC 32264, 48 h, read-out: GI
[12] = tested on: Escherichia coli; assay: Antibacterial activity against Escherichia coli ATCC 25922 after 24 hrs by resazurin dye based microdilution assay; type: functional; conditions: ATCC 25922, 24 h; outline: as §2
[13] = tested on: Staphylococcus aureus; assay: Antibacterial activity against methicillin-resistant Staphylococcus aureus ATCC 43300 after 24 hrs by resazurin dye based microdilution assay; type: functional; conditions: ATCC 43300, 24 h
Outline: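 Broth microdilution in Mueller Hinton broth, inoculum 5 × 10^5 – 8 × 10^5. Compound stocks diluted in MHB with 5% DMSO and 0.1% Tween 80. Incubation 24 h at 35-37 °C. MIC is the lowest concentration with visible growth inhibition and/or by resazurin (1 mg/mL) read-out. Gentamicin as control. Run in duplicate, replicated at least three times.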

[14] = tested on: Candida albicans; assay: Growth inhibition of Candida albicans ATCC 10231 at 62.5 ug/ml incubated for 48 hrs under dark condition by broth microdilution method relative to control; type: functional; conditions: ATCC 10231, 48 h, read-out: GI; outline: as §1
[15] = tested on: Plasmodium falciparum; assay: Antiplasmodial activity against chloroquine-sensitive Plasmodium falciparum 3D7 assessed as reduction in parasitic LDH activity after 48 hrs by Malstat reagent based […] method; type: functional; conditions: 3D7, 48 h
Outline: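 Unsynchronized P. falciparum 3D7 at 0.5% parasitemia and 1% hematocrit in RPMI with 3% Albumax II. Exposed to 100, 25, 6.25 and 1.56 µg/mL for 48 h at 37 °C under 90% N2/5% CO2/5% O2. After three freeze-thaw cycles, LDH measured with Malstat and NBT/PES, 1 h in the dark, read at 650 nm. IC50 by Probit; triplicate, ≥2 experiments.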

[16] = tested on: Klebsiella pneumoniae; assay: Antibacterial activity against carbapenemase positive Klebsiella pneumoniae BAA 1705 after 24 hrs by resazurin dye based microdilution assay; type: functional; conditions: BAA 1705, 24 h; outline: as §2
[17] = tested on: Candida albicans; assay: Growth inhibition of Candida albicans ATCC 10231 at 31.25 ug/ml incubated for 48 hrs under dark condition by broth microdilution method relative to control; type: functional; conditions: ATCC 10231, 48 h, read-out: GI; outline: as §1
[18] = tested on: Neisseria gonorrhoeae; assay: Antibacterial activity against beta lactamase positive Neisseria gonorrhoeae ATCC 31426 by oxidase test; type: functional
Outline: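 Agar dilution MIC on GC agar with 1% isovitalex containing increasing compound concentrations. Plates inoculated with about 1×10^4 CFU (5 µL). MIC is the lowest concentration that inhibited growth, with growth confirmed by oxidase test. Run in duplicate, repeated at least three times.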

[19] = tested on: U-937; assay: Cytotoxicity against human U937 cells after 72 hrs by MTT assay; type: cell-based; conditions: u-937, 72 h
Outline: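 Exponentially growing U-937 at 1 × 10^5 cells/mL in RPMI-1640 with 10% FBS were exposed to 200, 50, 12.5 and 3.125 µg/mL for 72 h at 37 °C, 5% CO2. MTT for 3 h, stopped with isopropanol/SDS, formazan read at 570 nm, blank-corrected. LC50 by Probit from % viability against untreated cells. Triplicate, at least two independent experiments.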

[20] = tested on: Trypanosoma cruzi; assay: Antitrypanosomal activity against Trypanosoma cruzi Tulahuen intracellular amastigote harboring LacZ infected in human U937 cells after 72 hrs by CPRG/Nonidet reagent based spectrophotometric method; type: functional, cell-based; conditions: U-937, 72 h
Outline: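 U-937 cells at 2.5 × 10^5 cells/mL in RPMI-1640 with 10% serum and 0.1 µg/mL PMA were infected with β-galactosidase-transfected Tulahuen epimastigotes at 5 parasites per cell. Infected cells were exposed to 50, 12.5, 3.125 and 0.78 µg/mL for 72 h. CPRG (100 uM) and 0.1% Nonidet P-40 were added for 3 h, read at 570 nm. EC50 by Probit. Triplicate, at least two experiments; benznidazole as reference.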

[21] = tested on: Pseudomonas aeruginosa; assay: Antibacterial activity against Pseudomonas aeruginosa ATCC 27853 after 24 hrs by resazurin dye based microdilution assay; type: functional; conditions: ATCC 27853, 24 h; outline: as §2
[22] = tested on: Candida albicans; assay: Growth inhibition of Candida albicans ATCC 10231 at 3.4 ug/ml incubated for 48 hrs under dark condition by broth microdilution method relative to control; type: functional; conditions: ATCC 10231, 48 h, read-out: GI
[23] = tested on: Leishmania panamensis; assay: Antileshmanial activity against EpiR/GFP fused Leishmania panamensis MHOM/CO/87/UA140 intracellular amastigotes infected in human […] cells after 72 hrs by flow cytometric method; type: functional, cell-based; conditions: MHOM/CO/87/UA140, 72 h
Outline: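 PMA-treated U-937 cells (3 × 10^5 cells/mL) infected with stationary-phase GFP L. panamensis promastigotes (15:1), 3 h at 34 °C, then washed. After 24 h, compounds added at 50, 12.5, 3.125 and 0.78 µg/mL for 72 h at 37 °C. EC50 by Probit; triplicate, two experiments.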

[24] = tested on: Staphylococcus aureus; assay: Antibacterial activity against vancomycin-intermediate Staphylococcus aureus after 24 hrs by resazurin dye based microdilution assay; type: functional; outline: as §2
[25] = tested on: Cryptococcus neoformans; assay: Growth inhibition of Cryptococcus neoformans ATCC 32264 at 250 ug/ml incubated for 48 hrs under dark condition by broth microdilution method relative to control; type: functional; conditions: ATCC 32264, 48 h, read-out: GI; outline: as §1
[26] = tested on: Candida albicans; assay: Growth inhibition of Candida albicans ATCC 10231 at 250 ug/ml incubated for 48 hrs under dark condition by broth microdilution method relative to control; type: functional; conditions: ATCC 10231, 48 h, read-out: GI; outline: as §1
[27] = tested on: Candida albicans; assay: Antifungal activity against Candida albicans ATCC 10231 incubated for 48 hrs under dark condition by broth microdilution method; type: functional; conditions: ATCC 10231, 48 h; outline: as §3
[28] = tested on: Cryptococcus neoformans; assay: Growth inhibition of Cryptococcus neoformans ATCC 32264 at 31.25 ug/ml incubated for 48 hrs under dark condition by broth microdilution method relative to control; type: functional; conditions: ATCC 32264, 48 h, read-out: GI; outline: as §1

SMILES | inhibition of growth at 7.8 µg/mL [1] [%] | inhibition of growth at 125 µg/mL [2] [%] | inhibition of growth at 125 µg/mL [3] [%] | inhibition of growth at 7.8 µg/mL [4] [%] | MIC [5] [µg/mL] | inhibition of growth at 15.62 µg/mL [6] [%] | inhibition of growth at 15.62 µg/mL [7] [%] | MIC50 [8] [µg/mL] | MIC80 [8] [µg/mL] | MIC [9] [µg/mL] | inhibition of growth at 62.5 µg/mL [10] [%] | inhibition of growth at 3.4 µg/mL [11] [%] | MIC [12] [µg/mL] | MIC [13] [µg/mL] | inhibition of growth at 62.5 µg/mL [14] [%] | EC50 [15] [µg/mL] | MIC [16] [µg/mL] | inhibition of growth at 31.25 µg/mL [17] [%] | MIC [18] [µg/mL] | LC50 [19] [µg/mL] | further results
CC(=O)N1N=C(c2ccccc2)CC1c1cccc(Nc2ccnc3cc(Cl)ccc23)c1 (stereo not given) | 8.77 | 41.9 | 27.5 | 10.5 | > 1000 | 19.8 | 12.2 | 250 (≈ 567 µM) | ≥ 250 | > 1000 | 12.8 | 0 | > 1000 | > 1000 | 23.1 | 12.7 (≈ 28.7 µM) | > 1000 | 21.2 | > 1000 | 5.8 (≈ 13.2 µM) | EC50 [20]: 4.26 µg/mL (≈ 9.66 µM); MIC [21]: > 1000 µg/mL; inhibition of growth at 3.4 µg/mL [22]: 5.28%; EC50 [23]: 3.67 µg/mL (≈ 8.32 µM); MIC [24]: > 1000 µg/mL; inhibition of growth at 250 µg/mL [25]: 69.2%; inhibition of growth at 250 µg/mL [26]: 53.3%; MIC50 [27]: 250 µg/mL (≈ 567 µM); MIC80 [27]: ≥ 250 µg/mL; inhibition of growth at 31.25 µg/mL [28]: 12.3%
Cc1ccc(C2=NN(C=O)C(c3cccc(Nc4ccnc5cc(Cl)ccc45)c3)C2)cc1 (stereo not given) | 31.1 | 50.7 | 28.5 | 13.7 | > 1000 | 22.6 | 43.6 | 125 (≈ 283 µM) | ≥ 250 | > 1000 | 44.5 | 24.8 | > 1000 | > 1000 | 24.3 | 16.2 (≈ 36.7 µM) | > 1000 | 23 | > 1000 | 1.3 (≈ 2.95 µM) | EC50 [20]: 0.96 µg/mL (≈ 2.18 µM); MIC [21]: > 1000 µg/mL; inhibition of growth at 3.4 µg/mL [22]: 12.7%; EC50 [23]: 2.19 µg/mL (≈ 4.97 µM); MIC [24]: > 1000 µg/mL; inhibition of growth at 250 µg/mL [25]: 76%; inhibition of growth at 250 µg/mL [26]: 48.4%; MIC50 [27]: ≥ 250 µg/mL; MIC80 [27]: ≥ 250 µg/mL; inhibition of growth at 31.25 µg/mL [28]: 44.4%
